Legend:
[1] = target: T1, Neutrophil elastase (Homo sapiens) (UniProt P08246); experiment: Second-order rate constant for time-dependent inactivation of HLE for 15 min
T1 sequence (whole entry): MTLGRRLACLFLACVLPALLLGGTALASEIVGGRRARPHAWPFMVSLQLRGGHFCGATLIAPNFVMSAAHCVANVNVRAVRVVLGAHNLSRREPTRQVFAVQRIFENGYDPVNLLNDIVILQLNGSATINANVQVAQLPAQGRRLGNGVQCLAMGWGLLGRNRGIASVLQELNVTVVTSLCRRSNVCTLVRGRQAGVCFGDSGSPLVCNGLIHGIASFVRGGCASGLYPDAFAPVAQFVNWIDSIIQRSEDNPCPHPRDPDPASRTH
Method in brief: (§1)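 Inactivation of HLE by inhibitor was followed over 15 min. The second-order rate constant was expressed as k_obs/[I] (M^-1 s^-1). Where inhibition was not time-dependent, Ki was instead calculated from the initial velocity.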

Neutrophil elastase = target: T2, Neutrophil elastase (Homo sapiens, UniProt P08246); experiment: In vitro inhibitory activity against human leukocyte elastase (HLE)
T2 sequence (P08246 whole entry): T1 sequence (whole entry)
Method in brief: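 HLE at 1 μg/mL mixed with inhibitor, with enzyme activity read 2 min after mixing. IC50 (μM) is the inhibitor concentration that cuts HLE activity by 50%.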

[2] = target: T1, Neutrophil elastase (Homo sapiens); experiment: Second-order rate constant for time-dependent inactivation of Human Leukocyte Elastase for 15 min; method in brief: as §1
[3] = target: T1, Neutrophil elastase (Homo sapiens)

| k obs / 1 [1] | IC50 (Neutrophil elastase) | k obs / 1 [2] | k obs / 1 [3] | SMILES |
| --- | --- | --- | --- | --- |
| 63900 M⁻¹ s⁻¹ | 130 nM | – | – | CO[C@H]1C(=O)N2C(C(=O)OC(C)(C)C)=C(COC(=O)N[C@@H](Cc3ccccc3)C(=O)O)CS(=O)(=O)C12 (stereo partly specified) |
| – | 1620 nM | 15000 M⁻¹ s⁻¹ | – | CO[C@H]1C(=O)N2C(C(=O)OC(C)(C)C)=C(CSc3nnnn3C)CS(=O)(=O)C12 (stereo partly specified) |
| 10800 M⁻¹ s⁻¹ | – | – | – | CO[C@H]1C(=O)N2C(C(=O)OC(C)(C)C)=C(COC(N)=O)CS(=O)(=O)C12 (stereo partly specified) |
| – | 2400 nM | – | – | CO[C@H]1C(=O)N2C(C(=O)OC(C)(C)C)=C(CSc3nnc[nH]3)CS(=O)(=O)C12 (stereo partly specified) |
| – | – | 14900 M⁻¹ s⁻¹ | – | CO[C@H]1C(=O)N2C(C(=O)OC(C)(C)C)=C(CCl)CS(=O)(=O)C12 (stereo partly specified) |
| – | – | 3500 M⁻¹ s⁻¹ | – | CO[C@H]1C(=O)N2C(C(=O)OC(C)(C)C)=C(CSc3nc[nH]n3)CS(=O)(=O)C12 (stereo partly specified) |
| – | 57800 nM | 46 M⁻¹ s⁻¹ | – | CO[C@H]1C(=O)N2C3=C(COC3=O)CS(=O)(=O)C12 (stereo partly specified) |
| – | 1820 nM | 4300 M⁻¹ s⁻¹ | – | CCOC(=S)SCC1=C(C(=O)OC(C)(C)C)N2C(=O)[C@H](OC)C2S(=O)(=O)C1 (stereo partly specified) |
| – | – | 3700 M⁻¹ s⁻¹ | – | CO[C@H]1C(=O)N2C(C(=O)OC(C)(C)C)=C(CSc3nnnn3CC(=O)O)CS(=O)(=O)C12 (stereo partly specified) |
| 16800 M⁻¹ s⁻¹ | 910 nM | – | – | CO[C@H]1C(=O)N2C(C(=O)OC(C)(C)C)=C(C[S+]([O-])c3ccccc3)CS(=O)(=O)C12 (stereo partly specified) |
| – | – | 15800 M⁻¹ s⁻¹ | – | CO[C@H]1C(=O)N2C(C(=O)OC(C)(C)C)=C(COC(=O)C(C)(C)C)CS(=O)(=O)C12 (stereo partly specified) |
| – | – | 32500 M⁻¹ s⁻¹ | – | CO[C@H]1C(=O)N2C(C(=O)OC(C)(C)C)=C(COC(=O)c3ccccc3)CS(=O)(=O)C12 (stereo partly specified) |

Continued, compound first:

| SMILES | k obs / 1 [1] | IC50 (Neutrophil elastase) | k obs / 1 [2] | k obs / 1 [3] |
| --- | --- | --- | --- | --- |
| CO[C@H]1C(=O)N2C(C(=O)OC(C)(C)C)=C(CSc3nnc(C)s3)CS(=O)(=O)C12 (stereo partly specified) | 7900 M⁻¹ s⁻¹ | 2230 nM | – | – |
| CO[C@H]1C(=O)N2C(C(=O)OC(C)(C)C)=C(COC(C)=O)CS(=O)(=O)C12 (stereo partly specified) | – | 1330 nM | – | 12700 M⁻¹ s⁻¹ |
| CO[C@H]1C(=O)N2C(C(=O)OC(C)(C)C)=C(COC(=O)CCC(=O)O)CS(=O)(=O)[C@H]12 | 13800 M⁻¹ s⁻¹ | – | – | – |
| C=CCC1=C(C(=O)OC(C)(C)C)N2C(=O)[C@H](OC)C2S(=O)(=O)C1 (stereo partly specified) | – | – | 6100 M⁻¹ s⁻¹ | – |
| CO[C@H]1C(=O)N2C(C(=O)OC(C)(C)C)=C(C)CS(=O)(=O)C12 (stereo partly specified) | 1630 M⁻¹ s⁻¹ | – | – | – |
| CO[C@H]1C(=O)N2C(C(=O)OC(C)(C)C)=C(CS(=O)(=O)c3ccccc3)CS(=O)(=O)C12 (stereo partly specified) | – | 440 nM | – | – |
| CO[C@H]1C(=O)N2C(C(=O)OC(C)(C)C)=C(COC(=O)NCc3ccccc3)CS(=O)(=O)C12 (stereo partly specified) | – | – | 15100 M⁻¹ s⁻¹ | – |
| CO[C@H]1C(=O)N2C(C(=O)OC(C)(C)C)=C(CSc3nccn3C)CS(=O)(=O)C12 (stereo partly specified) | – | 2330 nM | 1880 M⁻¹ s⁻¹ | – |
| CO[C@H]1C(=O)N2C(C(=O)OC(C)(C)C)=C(CSc3nc(=O)c(=O)[nH]n3C)CS(=O)(=O)C12 (stereo partly specified) | – | 630 nM | 8600 M⁻¹ s⁻¹ | – |
| COCC1=C(C(=O)OC(C)(C)C)N2C(=O)[C@H](OC)C2S(=O)(=O)C1 (stereo partly specified) | – | 1000 nM | – | – |

Source: ChEMBL document CHEMBL1124912, “Inhibition of human leukocyte elastase. 3. Synthesis and activity of 3'-substituted cephalosporins” (J Med Chem, 1990)
